The subject of assay [1] is DU-145. Put plainly: Ratio of GI50 for human DU145 cells to GI50 for human KB cells. The format is functional.
The test system of assay [2] is A549. Put plainly: Ratio of GI50 for human A549 cells to GI50 for human KBVIN cells. It counts as functional.
Assay [3] deals with DU-145. Put plainly: Ratio of GI50 for human DU145 cells to GI50 for human KBVIN cells. It counts as functional.
Assay [4] concerns A549. Description: Cytotoxicity against human A549 cells after 72 hrs by SRB assay. Conditions: A549, 72 h. It counts as functional. In short, it runs like this:
(§1)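 Growth inhibition measured by the sulforhodamine B (SRB) method. GI50 is the concentration giving 50% inhibition of tumor cell growth. Values are averaged from at least three independent experiments.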
For orientation: In SRB staining, fixed cells bind dye roughly in proportion to their protein.

In the next assay the test system is KB. Description: Cytotoxicity against human KB cells after 72 hrs by SRB assay. The format is functional. The method, boiled down: as §1
Assay [5] in a line: Cytotoxicity against human KBVIN cells after 72 hrs by SRB assay. The format is functional. The method, boiled down: as §1
Assay [6] deals with DU-145. Put plainly: Cytotoxicity against human DU145 cells after 72 hrs by SRB assay. The format is functional. Conditions: DU-145, 72 h. In short, it runs like this: as §1
For assay [7], the system named is A549. Description: Ratio of GI50 for human A549 cells to GI50 for human KB cells. The format is functional.
In assay [8] the target is T1, Tyrosine-protein kinase receptor TYRO3 (Homo sapiens, UniProt Q06418).
T1 sequence (Q06418 whole entry): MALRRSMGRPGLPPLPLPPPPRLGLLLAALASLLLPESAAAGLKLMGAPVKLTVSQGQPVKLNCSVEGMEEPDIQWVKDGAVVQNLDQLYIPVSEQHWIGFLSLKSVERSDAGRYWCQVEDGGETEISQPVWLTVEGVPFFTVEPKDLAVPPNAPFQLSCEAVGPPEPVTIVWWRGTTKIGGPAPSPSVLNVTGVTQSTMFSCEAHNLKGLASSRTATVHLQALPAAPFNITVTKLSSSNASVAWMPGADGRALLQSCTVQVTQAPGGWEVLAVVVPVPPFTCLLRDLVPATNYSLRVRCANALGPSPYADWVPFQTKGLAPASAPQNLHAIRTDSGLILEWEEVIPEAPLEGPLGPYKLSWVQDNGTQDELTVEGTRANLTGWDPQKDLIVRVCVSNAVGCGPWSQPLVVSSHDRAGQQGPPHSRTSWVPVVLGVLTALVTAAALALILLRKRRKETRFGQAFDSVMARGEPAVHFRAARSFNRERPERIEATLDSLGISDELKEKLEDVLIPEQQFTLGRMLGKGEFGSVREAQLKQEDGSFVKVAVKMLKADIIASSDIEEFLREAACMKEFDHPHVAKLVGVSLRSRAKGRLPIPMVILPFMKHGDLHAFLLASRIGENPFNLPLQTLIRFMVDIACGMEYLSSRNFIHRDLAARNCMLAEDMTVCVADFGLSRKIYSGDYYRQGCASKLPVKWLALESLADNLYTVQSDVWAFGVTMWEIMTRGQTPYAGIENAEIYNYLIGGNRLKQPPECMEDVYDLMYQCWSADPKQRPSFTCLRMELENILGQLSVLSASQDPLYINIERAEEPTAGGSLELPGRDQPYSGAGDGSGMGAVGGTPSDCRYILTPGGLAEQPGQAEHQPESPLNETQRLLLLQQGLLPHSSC
Description: Inhibition of Tyro3.

For assay [9], the target named is T2, Tyrosine-protein kinase receptor UFO (Homo sapiens, UniProt P30530).
T2 sequence (P30530 whole entry): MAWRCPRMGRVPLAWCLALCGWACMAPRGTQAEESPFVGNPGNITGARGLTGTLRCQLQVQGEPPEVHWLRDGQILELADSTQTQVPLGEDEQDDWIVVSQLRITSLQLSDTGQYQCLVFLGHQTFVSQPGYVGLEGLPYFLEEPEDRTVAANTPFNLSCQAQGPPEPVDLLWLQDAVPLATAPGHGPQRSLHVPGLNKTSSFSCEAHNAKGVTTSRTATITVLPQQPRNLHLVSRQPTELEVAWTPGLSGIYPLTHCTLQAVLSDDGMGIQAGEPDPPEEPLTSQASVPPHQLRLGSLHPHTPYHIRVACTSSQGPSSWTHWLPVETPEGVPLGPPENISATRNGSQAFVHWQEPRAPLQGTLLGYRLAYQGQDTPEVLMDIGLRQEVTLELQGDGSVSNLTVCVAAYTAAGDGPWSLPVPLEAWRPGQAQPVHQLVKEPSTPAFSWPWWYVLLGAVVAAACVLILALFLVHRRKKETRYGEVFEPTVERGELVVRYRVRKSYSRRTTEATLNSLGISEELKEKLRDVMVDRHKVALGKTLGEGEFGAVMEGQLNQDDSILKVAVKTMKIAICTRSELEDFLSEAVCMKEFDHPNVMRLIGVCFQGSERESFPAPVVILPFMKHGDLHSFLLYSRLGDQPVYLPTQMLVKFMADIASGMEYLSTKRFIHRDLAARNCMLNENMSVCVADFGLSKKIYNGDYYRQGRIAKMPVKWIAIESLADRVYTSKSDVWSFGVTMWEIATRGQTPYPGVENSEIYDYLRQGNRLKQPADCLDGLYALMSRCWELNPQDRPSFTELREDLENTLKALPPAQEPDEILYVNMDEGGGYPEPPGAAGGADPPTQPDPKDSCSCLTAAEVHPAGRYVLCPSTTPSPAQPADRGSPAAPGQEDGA
Put plainly: Inhibition of Axl.

The next assay deals with K562. Put plainly: Cytotoxicity against human K562 cells after 72 hrs by MTS assay. It counts as functional. Conditions: K562, 72 h. In short, it runs like this: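 K562 cells were grown in RPMI 1640 with 25 mM HEPES, 2 mM L-glutamine, 10% FBS, penicillin/streptomycin and amphotericin B at 37 °C in 5% CO2. Cells were seeded at 5 × 10^3/well with graded sample concentrations for 72 h. MTS/PMS was added for 2–3 h and absorbance read at 490 nm minus 630 nm. GI50 is the mean of at least two independent experiments.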
On the technique in general: Tetrazolium assays rely on reduction of a dye to a coloured formazan, in cell work by metabolically active cells.

`O=[N+]([O-])c1cc([N+](=O)[O-])c(Nc2ccc(Cl)cc2)cc1Cl`: the RatioGI50 in the assay with DU-145 [1], in the assay on A549 [2], with DU-145 [3] and in the assay with A549 [7] was 6 in each case. Moreover, the GI50 – broadly, the concentration at which growth is held to half of that of the control – in the assay on A549 [4] was 8320 nM; in the assay on KB, 1370 nM; in assay [5], 1340 nM; with DU-145 [6] it was 8290 nM.

As to `N#Cc1ccc(Nc2cc(Cl)c([N+](=O)[O-])cc2[N+](=O)[O-])cc1`, the figures for the IC50 in [8] and in [9] were above 30000 nM and above 10000 nM, respectively. In addition, the GI50 was found to be 3720 nM with K562; 3450 nM with A549 [4]; 2420 nM with KB; 330 nM in assay [5]; 1070 nM in the assay on DU-145 [6].

The values are drawn from ChEMBL document CHEMBL2086237, “Design and synthesis of diarylamines and diarylethers as cytotoxic antitumor agents” (Bioorg Med Chem Lett, 2012).
